Laboratory results: ChEMBL document CHEMBL1123801, “Synthesis and antifungal activity of new 1-vinylimidazoles” (1987)
Converted amounts (≈) assume the structure as drawn.

tested on: Candida albicans; test: Minimum inhibitory concentration (MIC) against Candida albicans; assay type: functional; conditions: not given
Method in brief: (§1)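 Broth microdilution in Sabouraud's glucose broth. Final inocula 1×10^5 cells/mL for the yeast (C. albicans) and 1×10^5 conidia/mL for the mold (A. fumigatus) and the dermatophyte (T. asteroides). MIC read as the fungistatic end point. Lowest value of duplicated experiments.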

| SMILES | MIC [µg/mL] |
| --- | --- |
| C=C(c1ccccc1OCc1ccccc1)n1ccnc1 | 12.5 (≈ 45.2 µM) |
| CC=C(c1ccccc1OCc1ccc(Cl)cc1Cl)n1ccnc1 | 12.5 (≈ 34.8 µM) |
| CC(C)COc1ccc(Cl)cc1/C(=C\CN(C)C)n1cncn1 | > 100 |
| C/C(CN(C)C)=C(\c1ccccc1OCC(C)C)n1ccnc1 | > 100 |
| C=C(c1cc(Cl)ccc1OCc1ccc(C(=O)OC)cc1)n1ccnc1 | 25 (≈ 67.8 µM) |
| CC(C)COc1ccccc1/C(=C/CN(C)C)n1ccnc1 | > 100 |
| CCCOc1ccc(Cl)cc1C(=C(C)C)n1ccnc1 | 25 (≈ 86 µM) |
| C=C(c1ccccc1OCCCc1ccccc1)n1ccnc1 | 12.5 (≈ 41.1 µM) |
| C=C(c1cc(Cl)ccc1OC(C)c1ccsc1)n1ccnc1 (centres undefined) | 12.5 (≈ 37.8 µM) |
| CCCOc1ccccc1C(=C(C)C)n1ccnc1 | 12.5 (≈ 48.8 µM) |
| CC(C)=C(c1ccccc1OCCc1ccccc1)n1ccnc1 | 50 (≈ 157 µM) |
| C=C(c1ccccc1OC(C)c1ccc(Cl)cc1)n1ccnc1 (centres undefined) | 3.1 (≈ 9.54 µM) |
| C=C(c1ccccc1OCCCc1ccc(Cl)cc1)n1ccnc1 | 12.5 (≈ 36.9 µM) |
| CC(C)=C(c1cc(Cl)ccc1OCc1ccc(C)cc1)n1ccnc1 | 25 (≈ 70.8 µM) |
| C=C(c1cc(Cl)cc(Cl)c1OCc1ccccc1)n1ccnc1 | > 100 |
| C=C(c1cc(Cl)ccc1OCCCc1ccccc1)n1ccnc1 | 50 (≈ 148 µM) |
| C=C(c1ccccc1OC(CCC)c1ccccc1)n1ccnc1 (centres undefined) | 12.5 (≈ 39.3 µM) |
| CC(C)=C(c1cc(Cl)ccc1OCc1ccc(Cl)cc1)n1ccnc1 | 6.2 (≈ 16.6 µM) |

tested on: Trichophyton benhamiae; test: Minimum inhibitory concentration against Trichophyton asteroides; assay type: functional; conditions: not given; method in brief: as §1

| SMILES | MIC [µg/mL] |
| --- | --- |
| C=C(c1ccccc1OCc1ccccc1)n1ccnc1 | 0.2 (≈ 0.724 µM) |
| CC=C(c1ccccc1OCc1ccc(Cl)cc1Cl)n1ccnc1 | 6.2 (≈ 17.3 µM) |
| CC(C)COc1ccc(Cl)cc1/C(=C\CN(C)C)n1cncn1 | 12.5 (≈ 37.3 µM) |
| C/C(CN(C)C)=C(\c1ccccc1OCC(C)C)n1ccnc1 | 0.8 (≈ 2.55 µM) |
| C=C(c1cc(Cl)ccc1OCc1ccc(C(=O)OC)cc1)n1ccnc1 | 0.1 (≈ 0.271 µM) |
| CC(C)COc1ccccc1/C(=C/CN(C)C)n1ccnc1 | > 100 |
| CCCOc1ccc(Cl)cc1C(=C(C)C)n1ccnc1 | 0.2 (≈ 0.688 µM) |
| C=C(c1ccccc1OCCCc1ccccc1)n1ccnc1 | 0.1 (≈ 0.329 µM) |
| C=C(c1cc(Cl)ccc1OC(C)c1ccsc1)n1ccnc1 (centres undefined) | 0.1 (≈ 0.302 µM) |
| CCCOc1ccccc1C(=C(C)C)n1ccnc1 | 0.2 (≈ 0.78 µM) |
| CC(C)=C(c1ccccc1OCCc1ccccc1)n1ccnc1 | 0.1 (≈ 0.314 µM) |
| C=C(c1ccccc1OC(C)c1ccc(Cl)cc1)n1ccnc1 (centres undefined) | 0.1 (≈ 0.308 µM) |
| C=C(c1ccccc1OCCCc1ccc(Cl)cc1)n1ccnc1 | 0.2 (≈ 0.59 µM) |
| CC(C)=C(c1cc(Cl)ccc1OCc1ccc(C)cc1)n1ccnc1 | 1.6 (≈ 4.53 µM) |
| C=C(c1cc(Cl)cc(Cl)c1OCc1ccccc1)n1ccnc1 | 3.1 (≈ 8.98 µM) |
| C=C(c1cc(Cl)ccc1OCCCc1ccccc1)n1ccnc1 | 0.2 (≈ 0.59 µM) |
| C=C(c1ccccc1OC(CCC)c1ccccc1)n1ccnc1 (centres undefined) | 0.4 (≈ 1.26 µM) |
| CC(C)=C(c1cc(Cl)ccc1OCc1ccc(Cl)cc1)n1ccnc1 | 0.2 (≈ 0.536 µM) |

tested on: Aspergillus fumigatus; test: Minimum inhibitory concentration (MIC) against Aspergillus fumigatus; assay type: functional; conditions: not given; method in brief: as §1

| SMILES | MIC [µg/mL] |
| --- | --- |
| C=C(c1ccccc1OCc1ccccc1)n1ccnc1 | 3.1 (≈ 11.2 µM) |
| CC=C(c1ccccc1OCc1ccc(Cl)cc1Cl)n1ccnc1 | 0.1 (≈ 0.278 µM) |
| CC(C)COc1ccc(Cl)cc1/C(=C\CN(C)C)n1cncn1 | > 100 |
| C/C(CN(C)C)=C(\c1ccccc1OCC(C)C)n1ccnc1 | > 100 |
| C=C(c1cc(Cl)ccc1OCc1ccc(C(=O)OC)cc1)n1ccnc1 | 6.2 (≈ 16.8 µM) |
| CC(C)COc1ccccc1/C(=C/CN(C)C)n1ccnc1 | > 100 |
| CCCOc1ccc(Cl)cc1C(=C(C)C)n1ccnc1 | 6.3 (≈ 21.7 µM) |
| C=C(c1ccccc1OCCCc1ccccc1)n1ccnc1 | 3.1 (≈ 10.2 µM) |
| C=C(c1cc(Cl)ccc1OC(C)c1ccsc1)n1ccnc1 (centres undefined) | 3.1 (≈ 9.37 µM) |
| CCCOc1ccccc1C(=C(C)C)n1ccnc1 | 0.8 (≈ 3.12 µM) |
| CC(C)=C(c1ccccc1OCCc1ccccc1)n1ccnc1 | 0.8 (≈ 2.51 µM) |
| C=C(c1ccccc1OC(C)c1ccc(Cl)cc1)n1ccnc1 (centres undefined) | 6.2 (≈ 19.1 µM) |
| C=C(c1ccccc1OCCCc1ccc(Cl)cc1)n1ccnc1 | 0.8 (≈ 2.36 µM) |
| CC(C)=C(c1cc(Cl)ccc1OCc1ccc(C)cc1)n1ccnc1 | 12.5 (≈ 35.4 µM) |
| C=C(c1cc(Cl)cc(Cl)c1OCc1ccccc1)n1ccnc1 | > 100 |
| C=C(c1cc(Cl)ccc1OCCCc1ccccc1)n1ccnc1 | 1.6 (≈ 4.72 µM) |
| C=C(c1ccccc1OC(CCC)c1ccccc1)n1ccnc1 (centres undefined) | 12.5 (≈ 39.3 µM) |
| CC(C)=C(c1cc(Cl)ccc1OCc1ccc(Cl)cc1)n1ccnc1 | 6.2 (≈ 16.6 µM) |

tested on: Candida albicans; test: Inhibition of pseudomycelium formation of Candida albicans.; assay type: functional; conditions: read-out: MEC
Method in brief: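 C. albicans KE-2 (clinical isolate), final inoculum 1×10^6 yeast cells/mL in EMEM with 20% calf serum. Compounds serially diluted by the microtiter dilution system used for MICs. After incubation, wells Giemsa-stained (5% in phosphate buffer) and examined microscopically. MEC (μg/mL) = lowest concentration preventing typical pseudomycelium formation. Lowest value of duplicated experiments.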

| SMILES | minimal effective concentration [µg/mL] |
| --- | --- |
| CC(C)COc1ccc(Cl)cc1/C(=C\CN(C)C)n1cncn1 | 0.31 |
| C/C(CN(C)C)=C(\c1ccccc1OCC(C)C)n1ccnc1 | 0.63 |
| CC(C)COc1ccccc1/C(=C/CN(C)C)n1ccnc1 | 5 |
| CCCOc1ccc(Cl)cc1C(=C(C)C)n1ccnc1 | 0.31 |
| CCCOc1ccccc1C(=C(C)C)n1ccnc1 | 0.31 |
